One series deals with CYP isozymes. In words: metabolism in human hepatocytes and heterologously expressed CYP isozymes. It is filed as in vitro ADME.
The subject of the next series is p-AKT (S473) in PRP. In words: p-AKT in platelet-rich plasma by Meso Scale Discovery immunoassay. It counts as in vivo, human.
The test system of another series is p-AKT. In words: p-AKT immunohistochemistry in pre- and post-treatment tumor biopsies. It is filed as in vivo, human. As to conditions: 50 mg BD. The method, boiled down: (§1)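 Paired tumor biopsies taken before treatment and on days 8-15 of continuous oral twice-daily dosing, in a subset of expansion-cohort patients with advanced solid tumors. Patients fasted (water allowed) 2 h before and 1 h after each dose. Markers were scored by immunohistochemistry on post-treatment versus pre-treatment samples.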

A further series concerns p-4EBP1. In words: p-4EBP1 immunohistochemistry in pre- and post-treatment tumor biopsies. It counts as in vivo, human. As to conditions: 50 mg BD, post-treatment vs pre-treatment, mean H score. The method, boiled down: as §1
The subject of the next series is advanced solid tumors. In words: disease response by RECIST 1.1. As to conditions: one each with ovarian and endometrial cancer. It is filed as in vivo, human.

With `CNC(=O)c1cccc(-c2ccc3c(N4CCOC[C@@H]4C)nc(N4CCOC[C@@H]4C)nc3n2)c1` [AZD2014], the “metabolising CYP isozymes” value with CYP isozymes is “primarily metabolised by CYP 3A5 and 2C8 with some contribution from 3A4”. Moreover, the “mean % change from baseline in p-AKT” value was −2% in the series on p-AKT (S473) in PRP (50 mg, 24 hours (12 hours after the 2nd BD dose)); −37% in the series on p-AKT (S473) in PRP (single 50 mg dose, 6-8 hours); −62% in the series with p-AKT (S473) in PRP (single 50 mg dose, 2 hours). The “induction of phosphorylation of AKT in post-treatment biopsies” value with p-AKT is given as “no instances of induction of phosphorylation of AKT were seen”. Moreover, the “paired biopsy samples with a reduction of p-AKT levels” value in the series on p-AKT (post-treatment vs pre-treatment, mean H score) is reported as 3/4. The “paired biopsy samples with a reduction of p-4EBP1 levels” value in the series with p-4EBP1 is reported as 3/7. Moreover, the “patients with prolonged stable disease on treatment for more than one year” value in the series with advanced solid tumors is “two patients”.

The values above are taken from paper PMC4512239 (Clinical cancer research : an official journal of the …, 2015).
